# KCNQ1 block: inhibitors of human KCNQ1 potassium channel; AID 2642; CHO-K1 KCNQ1, FluxOR thallium flux fluorescence; active compounds read high; B-score at 10 µM; 310,000 compounds, 1.3% hits; P51787;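 active means compounds whose thallium flux B-score, printed positive for inhibition, exceeds three library SD while starting fluorescence stays within three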;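 further: channel opened by potassium depolarization with thallium stimulus after 20 min compound exposure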
# KCNK9 inh: human KCNK9 channel inhibition; Q9NPC2; HEK293 KCNK9, FluxOR thallium flux fluorescence; active compounds read low; B-score at 10 µM; 310,000 compounds, 1.2% hits; AID 488922;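 active means ratio B-score over 3 SD below the library mean, with starting fluorescence within 5 SD of its mean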;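 further: negative B-score means less thallium flux so channel inhibition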
# hERG protect: compounds protecting human hERG from proarrhythmic drug block; CHO-hERG, FluxOR thallium flux, dofetilide IC70 present; activation (rescue from dofetilide block), less the hit threshold, % at 10 µM; 310,000 compounds, 0.51% hits; AID 1511;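 active means activation above the mean of controls blocked by dofetilide plus 5 SD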;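 further: thallium influx through hERG after potassium depolarization seen as dye fluorescence rise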
# KCNQ1 pot: potentiators or activators of human KCNQ1 potassium channel; 310,000 compounds, 0.35% hits; CHO-K1 KCNQ1, thallium flux FluxOR fluorescence; active compounds read high; AID 2648; B-score at 10 µM;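 active means fluorescence ratio B-score, a plate-corrected score, at least three library SD, with initial intensity B-score within 5 SD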
#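 Assay system: CHO-K1 cells stably expressing KCNQ1. Medium: assay buffer for compound exposure, DMSO matched across wells. Timing: 37 °C overnight plating, 90-min dark dye load, 20-min compound pretreatment. Signal: kinetic FluxOR fluorescence, 10 s baseline plus 110 s post-stimulus.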
# Kir21 block: Kir2.1 (mouse) channel inhibition; 310,000 compounds, 0.85% hits; B-score at 10 µM; HEK293-Kir2.1, FluxOR thallium flux fluorescence; active compounds read low; P35561;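 active means fluorescence ratio B-score at or below minus 3 SD of library scores, with starting-brightness B-score within 2 SD, cut at about -4.2 in these data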;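 further: channel flux triggered by added potassium and thallium sulfate stimulus; B-score of peak minus minimum fluorescence over baseline after thallium stimulus; more negative B-score means stronger Kir2.1 block with less thallium influx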
# KCNK3 inh: human KCNK3 channel inhibition, primary screen; CHO-KCNK3 thallium flux, FluxOR fluorescence; active compounds read low; B-score at 10 µM; 340,000 compounds, 0.84% hits; AID 602410;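 active means B-score under library mean minus 4 SD, starting fluorescence ratio at most library mean plus 5 SD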;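 further: more negative B-score means stronger inhibition of thallium flux through KCNK3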
# KCNK3 inh conf: human KCNK3 channel inhibition, confirmation assay; shares compounds with KCNK3 inh; CHO-KCNK3 thallium flux, FluxOR fluorescence; 0% buffer, 100% carvedilol maximal block; ratio percent of control, % at 10 µM; 2,400 compounds, 99% hits;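 active means ratio percent of control, averaged over triplicates, above buffer control mean plus 5 SD, cut at about 64% in these data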;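 further: ratio is the fluorescence rise from min to max over baseline after thallium stimulus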
# KCNK3 uninduced: activity in cells without induced KCNK3 expression. shares compounds with KCNK3 inh. non-induced KCNK3 parental cells, FluxOR thallium flux; active compounds read low. thallium flux ratio (lower = more inhibition) at 10 µM. 2,400 compounds, 40% hits. AID 651747;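 active means thallium flux ratio, averaged over three wells, more than 5 SD below the buffer control mean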;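 further: host cells are CHO cells without KCNK3 induction; ratio is peak minus trough fluorescence over baseline then normalized to buffer controls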
# An asterisk follows results filed as active; i = inactive; x = no result shown. The list is not random: actives were taken first. Their share in the collection is about 3.8%.
SMILES,KCNQ1 block,KCNK9 inh,hERG protect,KCNQ1 pot,Kir21 block,KCNK3 inh,KCNK3 inh conf,KCNK3 uninduced
CCC(C)n1c(/C=C/c2ccccc2)nc2ccccc21 (stereo not drawn),i,i,-19,i,0,-9.8*,88*,i
CN(C)C(CNC(=O)c1ccc2nccnc2c1)c1ccco1 (stereo not drawn),x,x,x,x,x,i,x,x
Cc1cc(C)c(C#N)c(SCC(=O)c2ccc(Cl)cc2Cl)n1,i,i,-3,i,1.1,-10*,108*,0.15*
Cc1sc2nc(SCC(=O)c3cccs3)n(Cc3ccco3)c(=O)c2c1C,i,i,-6,i,0.37,-9.4*,106*,i
Cc1nn2c(-c3cccc(NC(=O)c4ccco4)c3)nnc2c2ccccc12,i,i,-20,i,0.31,-14*,106*,i
CC1(C)CC(NC(=O)C2CCC(=O)N(Cc3ccccc3F)C2)CC(C)(C)C1 (stereo not drawn),i,i,-8,i,0.62,i,x,x
CC(Oc1ccc(C#N)cc1)C(=O)NC1CCCC1 (stereo not drawn),x,x,x,x,x,i,x,x
CCCCC(=O)Nc1ccc(C(=O)c2ccccc2)cc1,i,-6.8*,-18,i,2.3,i,96*,i
COc1ccc(OC)c(C2(O)CSC(=Nc3cccnc3)N2Cc2ccco2)c1 (stereo not drawn),i,i,-16,i,-0.34,-11*,0,i
CC[C@@H](NS(=O)(=O)c1ccc(C)cc1)C(=O)Oc1ccc2c3c(c(=O)oc2c1)CCC3,i,i,-8,i,0.01,i,x,x
CCOC(=O)N1CCN(Cc2c(NC(=O)c3ccco3)sc(C)c2C)CC1,i,i,-4,i,-0.05,i,x,x
O=C(Nc1cccnc1)c1ccc2ccccc2c1O,i,i,-7,i,0.02,i,x,x
CCCSc1nnc2c(n1)OC(c1cccn1C)N(C(C)=O)c1ccccc1-2 (stereo not drawn),i,i,-7,i,-1.5,-13*,122*,i
O=C(COC(=O)c1ccc(F)c(S(=O)(=O)N2CCOCC2)c1)NCCc1ccc(F)cc1,x,x,x,x,x,i,x,x
Cn1c(SCC(=O)NNC(=O)c2ccccc2Br)nnc1C(F)(F)F,x,x,x,x,x,i,x,x
CNc1c(NS(=O)(=O)c2ccc(C3CCCCC3)cc2)c(=O)oc2ccccc12,i,i,-8,i,-0.61,-9.4*,87*,i
O=C(O)CCn1c(SCc2ccccc2)nc2ccccc21,i,i,-3,i,0.68,i,x,x
CCCCn1c(N)c(N(CCOC)C(=O)COC(=O)COc2cccc(C(C)=O)c2)c(=O)[nH]c1=O,i,i,-17,i,-0.22,i,x,x
Cc1c(Br)cccc1NC(=O)c1sccc1-n1cccc1,i,i,3,i,0.05,i,x,x
Cc1ccc(C)c(CSC2=NCCN2S(=O)(=O)c2ccccc2)c1,i,-7.9*,-11,i,-1.7,-11*,129*,0.15*
CCOC(=O)C1=C(COC(=O)C(CC)c2ccccc2)NC(=O)NC1C (stereo not drawn),x,x,x,x,x,i,x,x
Cc1ccc(S(=O)(=O)N2CCN=C2SCc2ccc(Cl)c(Cl)c2)cc1,i,i,-2,i,-0.55,i,x,x
CCc1noc(C)c1C(=O)Nc1ccc(F)c(F)c1F,i,i,-17,i,-1,i,x,x
O=C(/C=C/c1ccc(N2CCC(c3ccccc3)=N2)cc1)c1ccccc1,i,i,-16,i,-10,x,x,x
CC(C)(C)OC(=O)N1CCC(CC2CC(c3ccccc3)=NO2)(C(=O)O)CC1 (stereo not drawn),i,i,-4,i,-0.06,i,x,x
SMILES,KCNQ1 block,KCNK9 inh,hERG protect,KCNQ1 pot,Kir21 block,KCNK3 inh,KCNK3 inh conf,KCNK3 uninduced
Cc1cc(/C=C2\C(=N)N3C(SCc4ccccc4)=NSC3=NC2=O)c(C)n1Cc1ccccc1,i,i,-5,i,-0.86,i,x,x
Cc1ccccc1-n1ncc2c1CC(C)(C)CC2NC(=O)c1snnc1C (stereo not drawn),i,i,-5,i,-0.95,i,x,x
Cc1sc2ncnc(N3CCN(S(=O)(=O)c4ccc(Br)cc4)CC3)c2c1C,i,i,-16,i,0.08,-12*,116*,0.15*
O=C(O)COc1ccccc1Cc1ccccc1,i,i,-4,i,0.14,i,x,x
CC(=O)Nc1ccc(S(=O)(=O)N2CCCc3ccccc32)cc1,i,i,-12,i,-0.83,i,x,x
O=C(COc1ccc(Br)cc1CNCCc1ccccc1)NCc1ccccc1,7*,i,-28,i,-3,-11*,102*,i
COc1ccc(CN(C)CC(=O)Nc2cccc3ccccc23)cc1F,i,i,-14,i,1.2,-11*,91*,i
Cc1ccc(NC(=O)c2ccc(F)cc2)cc1S(=O)(=O)N1CCCCCC1,i,i,-12,i,-0.98,-11*,101*,i
Cc1ccc(N(Cc2ccccc2)C(=O)c2cccc(S(=O)(=O)N3CC(C)OC(C)C3)c2)cc1 (stereo not drawn),i,i,-16,i,-0.12,i,x,x
COC(=O)CSc1nc(Cc2ccccc2)nc2ccccc12,i,i,-29,i,-2.8,-8.7*,119*,i
CC1=CC2=NC(=O)/C(=C\c3cccn3CCOc3ccccc3C)C(=N)N2O1,i,i,-6,i,1.8,-8.9*,115*,0.16*
CCC(=NCc1ccco1)c1c(C(F)(F)F)[nH]n(-c2nc3ccccc3s2)c1=O,i,i,-16,i,2,-9*,114*,i
C/C(=N/Oc1nc(C)cc(C)n1)c1ccc(Cl)cc1Cl,i,i,-4,i,1.6,i,x,x
COCn1c(COc2ccc3ccccc3c2)nc2ccccc21,i,i,-8,i,-0.02,-8.8*,95*,i
O=[N+]([O-])c1ccc(-c2nc3ccc([N+](=O)[O-])cc3[nH]2)cc1,i,i,-6,i,0.33,i,x,x
COc1ccc(NC(C)(C)c2nnnn2-c2c(C)cccc2C)cc1,i,i,-9,i,-0.23,i,x,x
CN(CCOc1ccc(Cl)cc1)CC(=O)Nc1ccc(OC(F)(F)F)cc1,i,i,-4,i,-1,-9.1*,108*,0.15*
CCOc1ccc(NC(=O)C2CCN(S(C)(=O)=O)CC2)cc1,i,i,-5,i,-1.8,-9.3*,97*,i
